Measurements reported in PubChem BioAssay.
Activity calls are given as the source filed them. Unless noted, no stated cut-off is given here; in the data, active means inhibition above about 31%; inactive means the rest.

Assays:
[1] = HUVEC growth inhibition – cell-based, human, primary screen (AID 575;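 active means viability at or below 30% in both replicate assays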;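 further: 100% = median of untreated cell wells with 0.1% DMSO on each plate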); conditions: HUVEC proliferation, CellTiter-Glo luminescence, 72 h; at 10 µM; stronger effect = lower value
Method in brief: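 Timing: 72 h treatment at 37 °C; material: HUVEC primary cells; technique: CellTiter-Glo luminescence measuring cellular ATP; controls: vehicle and MePR control wells; measure: percent of median DMSO-control luminescence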

[2] = growth inhibitors of H69AR lung tumor, primary screen, human, duplicate replicates (AID 580;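 active means viability at or under a set limit in both replicates, limit being median viability minus 3 SD, cut at about 48% in these data, passing the limit was not always enough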;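 further: 100% = mean luminescence of untreated wells and 0% = no signal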); conditions: H69AR lung tumor cells viability, ATP luminescence, 72 h; at 10 µM; stronger effect = lower value
[3] = reversal of MRP1-mediated doxorubicin resistance, pilot screen, H69AR cells, doxorubicin co-treatment (AID 601;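 active means viability loss from added drug above about 55%, and viability with drug at most 40%, in both replicates, limit read from the data, passing the limit was not always enough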); conditions: CellTiter-Glo, 72 h, at 10 µM; for differential viability (reversal): stronger effect = higher value
[4] = 384-well plate pilot, post-Golgi transport modulator project, inhibition of yeast transport mutant growth (AID 636); conditions: absorbance 615 nm, about 18 h, stronger effect = higher value
[5] = growth suppression of yeast trafficking mutant, preliminary HTS, modulators of trafficking downstream of Golgi apparatus project, 1536-format plate, OD 615 nm (AID 637; in the data active means inhibition above about 30%); conditions: yeast transport mutant growth, absorbance 615 nm, 18 h; stronger effect = higher value
[6] = H69AR cells + 2 uM doxorubicin, measured here: viability with 2 uM doxorubicin, stronger effect = lower value
[7] = H69AR cells, compound alone cytotoxicity

| Compound | viability [1] | viability [2] | differential viability (reversal) ([3]; H69AR cells + 2 uM doxorubicin) | viability [3, 6] [%] | viability [3, 7] [%] | inhibition [4] | inhibition [5] |
| --- | --- | --- | --- | --- | --- | --- | --- |
| O=c1oc2ccccc2c(O)c1CN1CCCCC1 | 96.3% (inactive) | 99.9% (inactive) | 16.1% (inactive) | 83.8 | 99.9 | -6% (inactive) | 2.22% (inactive) |
| CC(NS(=O)(=O)c1ccc(OCC(=O)N2CCOCC2)c(Cl)c1)c1ccccc1 (stereo not given) | 94.9% (inactive) | 94.7% (inactive) | 0.355% (inactive) | 94.4 | 94.7 | -6.53% (inactive) | 4.76% (inactive) |
| O=C(O)C1CC(=O)N(c2ccc(OCc3c(F)cccc3Cl)cc2)C1 (stereo not given) | 105% (inactive) | 105% (inactive) | 4.8% (inactive) | 101 | 105 | -0.52% (inactive) | -1.9% (inactive) |
| Cc1ccc(NC(=O)C2CCCNC2=O)nc1 (stereo not given) | 106% (inactive) | 97.8% (inactive) | 3.79% (inactive) | 94 | 97.8 | -0.13% (inactive) | -2.7% (inactive) |
| CN(C)S(=O)(=O)N1CCN(S(=O)(=O)c2ccc(F)cc2)CC1 | 90.7% (inactive) | 101% (inactive) | 4.42% (inactive) | 96.1 | 101 | 2.8% (inactive) | -2.22% (inactive) |
| CCOc1ncccc1C(=O)Nc1ccc2c(C)cc(=O)oc2c1 | 84.1% (inactive) | 93.5% (inactive) | 1.12% (inactive) | 92.4 | 93.5 | -3.77% (inactive) | 6.51% (inactive) |
| COc1ccc(C)cc1NC(=O)CCN1CCCC1 | 105% (inactive) | 97.5% (inactive) | 9.77% (inactive) | 87.7 | 97.5 | -6.13% (inactive) | 1.11% (inactive) |
| CC(=O)N1CCN(S(=O)(=O)c2ccc(S(=O)(=O)NC3CC3)cc2)CC1 | 112% (inactive) | 92.3% (inactive) | 5.03% (inactive) | 87.3 | 92.3 | -6.8% (inactive) | 2.86% (inactive) |
| COc1ccc(C2(C(=O)Nc3cc(C)on3)CCOCC2)cc1 | 98% (inactive) | 88.1% (inactive) | 1.2% (inactive) | 86.9 | 88.1 | -5.87% (inactive) | 10.8% (inactive) |
| CCOC(=O)c1nnn(-c2nonc2NC(C)=O)c1C | 91.7% (inactive) | 98.2% (inactive) | 1.68% (inactive) | 96.5 | 98.2 | -0.65% (inactive) | -4.13% (inactive) |
| COC(=O)CN(c1ccc2c(c1)OCO2)S(C)(=O)=O | 102% (inactive) | 110% (inactive) | 12.5% (inactive) | 97.9 | 110 | -2.63% (inactive) | 6.67% (inactive) |
| CCN1C(=O)/C(=C/N2CCc3ccccc32)SC1=S | 98.3% (inactive) | 58.5% (inactive) | -3.35% (inactive) | 61.9 | 58.5 | -2.63% (inactive) | 0.95% (inactive) |
| COc1ccc(CCNC(=O)c2nc3ncccn3n2)cc1OC | 113% (inactive) | 102% (inactive) | 7.66% (inactive) | 94.5 | 102 | -4.08% (inactive) | 7.78% (inactive) |
| CC(=O)Nc1ccc(NC(=O)c2ccccc2F)cc1 | 110% (inactive) | 108% (inactive) | 16.1% (inactive) | 92.2 | 108 | -1.82% (inactive) | -4.13% (inactive) |
| Cc1cc(C)cc(Nc2ncc3c(n2)CC(c2ccco2)CC3=O)c1 (stereo not given) | 86.1% (inactive) | 88.3% (inactive) | 1% (inactive) | 87.3 | 88.3 | -6.67% (inactive) | 3.17% (inactive) |
| CN1CCN(S(=O)(=O)c2ccc(NC(=O)c3ccc(F)cc3)cc2)CC1 | 94.2% (inactive) | 96.8% (inactive) | 7.89% (inactive) | 88.9 | 96.8 | -4% (inactive) | -5.08% (inactive) |
| Cc1nc2cc(NC(=O)N3CC4(C)CC3CC(C)(C)C4)ccc2n1C (stereo not given) | 100% (inactive) | 89.7% (inactive) | 7.53% (inactive) | 82.2 | 89.7 | -6.71% (inactive) | -8.1% (inactive) |
| N#CCSCC(=O)Nc1ccc(F)cc1 | 91.7% (inactive) | 93.1% (inactive) | 9.54% (inactive) | 83.6 | 93.1 | -3.68% (inactive) | 0% (inactive) |
| CC1(c2ccc(OC(F)F)cc2)NC(=O)N(CC(=O)Nc2ccc3c(c2)OCO3)C1=O (stereo not given) | 81.6% (inactive) | 91.7% (inactive) | -2.95% (inactive) | 94.7 | 91.7 | -5.71% (inactive) | -3.65% (inactive) |
| O=c1cc(CSc2nnnn2-c2ccccc2)nc2scc(-c3ccccc3)n12 | 92% (inactive) | 101% (inactive) | 6.61% (inactive) | 93.9 | 101 | 0.13% (inactive) | -7.62% (inactive) |
